According to ChEMBL document CHEMBL1148705, “Sponge-derived fijianolide polyketide class: further evaluation of their structural and cytotoxicity properties” (J Med Chem, 2007):
Activity calls are given as the source filed them. The rule behind the calls is not given here.

Columns and labels:
MC-38 [1] = test: Cytotoxicity against mouse C38 cells at 100 ug/disk by disk diffusion method; type: functional
Summary of the method: (§1)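 Soft agar colony formation assay with compound applied by disk diffusion; cell lines: murine L1210 leukemia and C38 colon, human HCT-116 colon, H-125 lung, CEM leukemia, normal hematopoietic CFU-GM. Differential cytotoxicity given as zone-unit differential between a solid tumor line and leukemia (ΔSL) or normal cells (ΔSN).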

L1210 [2] = test: Cytotoxicity against mouse L1210 cells at 100 ug/disk by disk diffusion method; type: functional; summary of the method: as §1
HCT-116 [3] = test: Formation of circular mitotic spindles in human HCT116 up to 50 uM; type: functional, cell-based
Summary of the method: (§2)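 Cell-based screen for disruption of interphase and mitotic microtubules, tested at concentrations up to 50 µM; scored for microtubule density, bundling, circular mitotic spindles, micronucleation and other nuclear changes.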

HCT-116 [4] = test: Cytotoxicity against human HCT116 cells after 72 hrs by trypan blue viable cell count; details: HCT-116, 72 h
[5] = Cytotoxicity against human H116 cells at 100 ug/disk by disk diffusion method; type: functional; summary of the method: as §1
MDA-MB-435 = test: Cytotoxicity against human MDA-MB-435 cells after 48 hrs by SRB assay; details: MDA-MB-435, 48 h
[6] = Cytotoxicity against human H125 cells at 100 ug/disk by disk diffusion method; type: functional; summary of the method: as §1
HCT-116 [7] = test: Effect on micronucleation in human HCT116 up to 50 uM; type: functional, cell-based; summary of the method: as §2
HCT-116 [8] = test: Increase in microtubule density in human HCT116 up to 50 uM; type: functional, cell-based; summary of the method: as §2
[9] = Cytotoxicity against human H116 cells at 30 ug/disk by disk diffusion method; type: functional; summary of the method: as §1
[10] = Cytotoxicity against human H125 cells at 30 ug/disk by disk diffusion method; type: functional; summary of the method: as §1
MC-38 [11] = test: Cytotoxicity against mouse C38 cells at 30 ug/disk by disk diffusion method; type: functional; summary of the method: as §1
L1210 [12] = test: Cytotoxicity against mouse L1210 cells at 30 ug/disk by disk diffusion method; type: functional; summary of the method: as §1
CCRF-CEM [13] = test: Cytotoxicity against human CEM cells at 36 ug/disk by disk diffusion method; type: functional
Summary of the method: (§3)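 Disk diffusion soft agar colony formation assay using solid tumor lines (murine colon C38, human colon HCT-116, human lung H125), leukemia lines (murine L1210, human CEM) and normal CFU-GM cells. Results are inhibition zones in zone units. Differential cytotoxicity is the zone difference between solid tumor and leukemia cells (ΔSL) or normal cells (ΔSN).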

[14] = Drug level in HCT116 bearing SCID mice plasma at 25 mg/kg, iv after 1 min; type: ADME, organism-based; parameters: dose 25 mg/kg, route intravenous; details: mouse
Summary of the method: (§4)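 SCID mice bearing subcutaneous HCT-116 tumors (~100 mg) got a single iv dose of 0.5 mg/mouse (25 mg/kg) in 0.25 mL. Vehicle: 10 mg/mL DMSO stock mixed 1:1 with cremophor/propylene glycol (60:40), then diluted 20-fold in saline. Plasma was taken from individual mice at 1, 15, 30 min and 1, 2, 6, 24 h. Drug was extracted by solid-phase extraction and measured by C18 HPLC with UV detection at 218 nm.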

HCT-116 [15] = test: Antitumor activity against HCT116 bearing SCID mice at 25 mg/kg bolus iv after 11 days relative to control; type: functional, Homo sapiens
Summary of the method: (§5)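 SCID mice were implanted subcutaneously with 10^6 HCT-116 cells and pooled, 5 per group. Dosing started 3 days after inoculation: daily iv tail-vein bolus for 5 days, 0.25 mL of 1 or 2 mg/mL (about 12.5 or 25 mg/kg/day) in DMSO/cremophor/propylene glycol/saline vehicle. Tumor weight and body weight were followed to day 30, and %T/C was calculated versus untreated controls.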

L1210 [16] = test: Cytotoxicity against mouse L1210 cells at 9 ug/disk by disk diffusion method; type: functional; summary of the method: as §3
HCT-116 [17] = test: Formation of thick bundles of microtubule stabilization in human HCT116 cells at 2 to 20 uM; type: functional, cell-based
HCT-116 [18] = test: Antitumor activity against HCT116 bearing SCID mice at 12.5 mg/kg bolus iv after 9 days relative to control; type: functional, Homo sapiens; summary of the method: as §5
[19] = Cytotoxicity against human CFU-GM cells at 9 ug/disk by disk diffusion method; type: cell-based; summary of the method: as §3
HCT-116 [20] = test: Survival of human HCT116 cells at 5 ng/mL after 168 hrs; type: functional; details: HCT-116, 168 h, read-out: Survival
Summary of the method: (§6)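 Clonogenic assay. HCT-116 cells were seeded at 200 to 20 000 per 60 mm dish in RPMI + 10% FBS, then given drug at 1 mg/mL and 10-fold dilutions. Exposure was 2 h or 24 h followed by drug-free medium, or continuous. Dishes were incubated 7 days and stained with methylene blue; colonies of ≥50 cells were counted and normalized to untreated control. Experiments were repeated to span 100–0.1% survival.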

HCT-116 [21] = test: Increase in microtubule density in human HCT116 cells at 20 uM; type: functional, cell-based
HCT-116 [22] = test: Cytotoxicity against human HCT116 cells assessed as cell kill at 1.2 ng/mL after 168 hrs; type: functional; summary of the method: as §6
HCT-116 [23] = test: Cytotoxicity against human HCT116 cells assessed as cell kill at 10 ng/mL after 24 hrs; type: functional; summary of the method: as §6
HCT-116 [24] = test: Formation of thick bundles of microtubule stabilization in human HCT116 cells at 20 uM; type: functional, cell-based
HCT-116 [25] = test: Abnormal circular mitotic spindles formation in human HCT116 cells at 2 to 20 uM; type: functional, cell-based
MC-38 [26] = test: Cytotoxicity against mouse C38 cells at 36 ug/disk by disk diffusion method; type: functional; summary of the method: as §3
HCT-116 [27] = test: Antitumor activity against HCT116 bearig SCID mouse assessed as tumor weight at 25 mg/kg, iv after 30 mins; type: functional, Homo sapiens
[28] = Drug level in HCT116 bearing SCID mice plasma at 25 mg/kg, iv after 2 hrs; type: ADME, organism-based; parameters: dose 25 mg/kg, route intravenous; details: mouse; summary of the method: as §4
[29] = Cytotoxicity against human H125 cells at 9 ug/disk by disk diffusion method; type: functional; summary of the method: as §3
HCT-116 [30] = test: Antitumor activity against HCT116 bearig SCID mouse assessed as tumor weight at 25 mg/kg, iv after 24 hrs; type: functional, Homo sapiens
[31] = Cytotoxicity against human H116 cells at 9 ug/disk by disk diffusion method; type: functional; summary of the method: as §3
[32] = Drug level in HCT116 bearing SCID mice plasma at 25 mg/kg, iv after 24 hrs; type: ADME, organism-based; parameters: dose 25 mg/kg, route intravenous; details: mouse; summary of the method: as §4
[33] = Cytotoxicity against human H125 cells at 40 ug/disk by disk diffusion method; type: functional; summary of the method: as §1
CCRF-CEM [34] = test: Cytotoxicity against human CEM cells at 40 ug/disk by disk diffusion method; type: functional; summary of the method: as §1
MC-38 [35] = test: Cytotoxicity against mouse C38 cells at 40 ug/disk by disk diffusion method; type: functional; summary of the method: as §1
[36] = Cytotoxicity against human CFU-GM cells at 40 ug/disk by disk diffusion method; type: cell-based; summary of the method: as §1
L1210 [37] = test: Cytotoxicity against mouse L1210 cells at 40 ug/disk by disk diffusion method; type: functional; summary of the method: as §1
[38] = Cytotoxicity against human H116 cells at 40 ug/disk by disk diffusion method; type: functional; summary of the method: as §1
[39] = Cytotoxicity against human H116 cells at 60 ug/disk by disk diffusion method; type: functional; summary of the method: as §3
MC-38 [40] = test: Cytotoxicity against mouse C38 cells at 60 ug/disk by disk diffusion method; type: functional; summary of the method: as §3
[41] = Cytotoxicity against human H125 cells at 60 ug/disk by disk diffusion method; type: functional; summary of the method: as §3
L1210 [42] = test: Cytotoxicity against mouse L1210 cells at 60 ug/disk by disk diffusion method; type: functional; summary of the method: as §3
[43] = Cytotoxicity against human CFU-GM cells at 30 ug/disk by disk diffusion method; type: cell-based; summary of the method: as §1

SMILES	Activity (HCT-116 [3])	IC50 (HCT-116 [4]) [µM]	IC50 (MDA-MB-435) [µM]	Activity (HCT-116 [7])	Activity (HCT-116 [8])	Activity [9] [Zone units]	Activity [10] [Zone units]	Activity (MC-38 [11]) [Zone units]	Activity (L1210 [12]) [Zone units]	also measured
C=C1C[C@H](C)C[C@@H]2CC=C[C@@H](C/C=C\C(=O)O[C@H]3C[C@@H](O[C@H]3/C=C/[C@@H]3CC(C)=CC(=O)O3)[C@@H](O)[C@@H](O)C1)O2 [FIIJIANOLIDE D]	inactive	1.9	21.4	inactive	inactive	–	–	–	–	Activity (MC-38 [1]): 150 Zone units; Activity (L1210 [2]): 0 Zone units; Activity [5]: 0 Zone units; Activity [6]: 0 Zone units
C=C1C[C@H](C)C[C@@H]2CC=C[C@@H](C/C=C\C(=O)O[C@H]3C[C@@H](O[C@H]3/C=C/[C@@H]3CC(C)=CCO3)[C@@H](O)[C@@H](O)C1)O2 [FIJIANOLIDE A]	–	9.7	20.2	–	–	100	50	0	150	–
C=C1C[C@H](C)C[C@@H]2CC=C[C@@H](C/C=C\C(=O)O[C@H]([C@@H](O)/C=C/[C@@H]3CC(C)=CCO3)C[C@@H]3O[C@H]3[C@@H](O)C1)O2 [FIJIANOLIDE B]	–	0.003	0.007	–	–	–	–	–	–	Activity (CCRF-CEM [13]): >1000 Zone units; concentration at 1 min [14]: 160 µg/mL; Activity (HCT-116 [15]): 11%; Activity (L1210 [16]): 500 Zone units; Activity (HCT-116 [17]): Active; Activity (HCT-116 [18]): 80%; Activity [19]: 550 Zone units; viability at 0.005 µg/mL (HCT-116 [20]): 0.01%; Activity (HCT-116 [21]): Active; Activity (HCT-116 [22]): 90%; Activity (HCT-116 [23]): 90%; Activity (HCT-116 [24]): inactive; Activity (HCT-116 [25]): Active; Activity (MC-38 [26]): 800 Zone units; Activity (HCT-116 [27]): 4.7 µg/mg; concentration at 2 h [28]: 1 µg/mL; Activity [29]: 250 Zone units; Activity (HCT-116 [30]): 2.8 µg/mg; Activity [31]: 700 Zone units; concentration at 24 h [32]: 200 µg/mL
C=C1C[C@H](C)C[C@@H]2CC=C[C@@H](C/C=C\C(=O)OC([C@@H](O)/C=C/[C@@H]3CC(C)=CC(=O)O3)C[C@@H]3O[C@H]3[C@@H](O)C1)O2 (stereo not given in full) [FIJIANOLIDE E]	Active	0.7	1.3	Active	Active	–	–	–	–	Activity [33]: 400 Zone units; Activity (CCRF-CEM [34]): 550 Zone units; Activity (MC-38 [35]): 400 Zone units; Activity [36]: 500 Zone units; Activity (L1210 [37]): 350 Zone units; Activity [38]: 500 Zone units
C=C1C[C@H](C)C[C@@H]2CC=C[C@@H](C/C=C\C(=O)O[C@H]3C[C@@H](O[C@H]3/C=C/[C@@H]3C[C@@]4(C)O[C@H]4[C@@H](O)O3)[C@@H](O)[C@@H](O)C1)O2 [FIJIANOLIDE F]	inactive	> 50	> 50	inactive	inactive	–	–	–	–	Activity [39]: 50 Zone units; Activity (MC-38 [40]): 0 Zone units; Activity [41]: 100 Zone units; Activity (L1210 [42]): 150 Zone units
C=C1C[C@H](C)C[C@@H]2CC=C[C@@H](C/C=C\C(=O)O[C@H]([C@@H](O)/C=C/[C@@H]3C[C@@]4(C)O[C@H]4[C@@H](O)O3)C[C@@H]3O[C@H]3[C@@H](O)C1)O2 [FIJIANOLIDE G]	Active	14.1	9.2	Active	Active	200	200	350	150	Activity [43]: 100 Zone units
C=C1C[C@H](C)C[C@@H]2CC=C[C@@H](C/C=C\C(=O)O[C@H]3C[C@@H](O[C@H]3/C=C/[C@@H]3CC(C)=CC(OC)O3)[C@@H](O)[C@@H](O)C1)O2 (stereo not given in full) [FIJIANOLIDE H]	inactive	> 50	> 50	inactive	inactive	–	–	–	–	Activity [33]: 0 Zone units; Activity (MC-38 [35]): 150 Zone units; Activity (L1210 [37]): 0 Zone units; Activity [38]: 0 Zone units
C=C1C[C@H](C)C[C@@H]2CC=C[C@@H](C/C=C\C(=O)O[C@H]3C[C@@H](O[C@H]3/C=C/[C@@H]3CC(C)=CC(O)O3)[C@@H](O)[C@@H](O)C1)O2 (stereo not given in full) [FIJIANOLIDE I]	inactive	> 50	> 50	inactive	inactive	0	0	50	0	–
